The record followed here is ChEMBL document CHEMBL1137457, “5'-O-masked 2'-deoxyadenosine analogues as lead compounds for hepatitis C virus (HCV) therapeutic agents” (Bioorg Med Chem, 2007).

By EC50 is commonly meant the concentration needed to bring the measured effect to its halfway point. High values mean a need for much substance, low ones an effect from little substance. As a reminder, the CC50 is the concentration giving 50% cytotoxicity. A high value points to lower toxicity to the cells.

The subject of one data set is Hepatitis C virus. The data set can be described thus: Inhibition of HCV replication in Huh7 cells after 48 hrs by luciferase assay. The note with it: Huh-7, 48 h. Type of data set: functional, organism-based, Hepacivirus hominis. Summed up:
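HCV subgenomic replicon cells carrying luciferase reporter; replicon inhibition read by luciferase after two-day incubation with compound; EC50 averaged from at least three independent experiments.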

Data set [1] can be described thus: Cytotoxicity against Huh7 cells by XTT assay. Type of data set: cell-based. The note with it: human, huh-7. The method in brief: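 Cytotoxicity in the replicon-bearing cells measured by XTT tetrazolium assay per manufacturer's protocol; CC50 averaged from at least three independent experiments.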
On the technique in general: Tetrazolium assays rely on reduction of a dye to a coloured formazan, in cell work by metabolically active cells.

A short description of data set [2]: Antiviral index, ratio of CC50 for Huh7 cells to EC50 for HCV replication. It is filed as functional, Huh-7. Summed up: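 Antiviral index calculated as 50% toxic dose (XTT, replicon cells) divided by 50% effective dose (luciferase replicon read-out after two days); from at least three independent experiments.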

Each structure is given as a SMILES string.

`O[C@H]1C[C@H](n2cnc3c(Cl)ncnc32)O[C@@H]1COCc1ccccc1` came in with an EC50 in the data set on Hepatitis C virus of 17.7 µM. Further, the 50% cytotoxic concentration (CC50) in data set [1] was determined as 178 µM. The “Ratio CC50/EC50” value in data set [2] turned out to be 10.1.
In the same order, the values of `CN(C)c1ncnc2c1ncn2[C@H]1C[C@H](O)[C@@H](COC(=O)c2ccccc2)O1` are 22.3 µM, over 200 µM and over 9.
Regarding `CSc1ncnc2c1ncn2[C@H]1C[C@H](O)[C@@H](COC(=O)c2ccccc2)O1`, the EC50 in the data set on Hepatitis C virus is over 100 µM.
In the data set on Hepatitis C virus, `O=C(OC[C@@H]1C[C@@H](O)[C@H](n2cnc3c(Cl)ncnc32)O1)c1ccccc1` came in with an EC50 of 38.1 µM. This molecule returned a CC50 in data set [1] of 70.5 µM. The “Ratio CC50/EC50” value in data set [2] is 1.9.
`CC(C)(C)C(=O)OC[C@H]1O[C@@H](n2cnc3c(Cl)ncnc32)C[C@@H]1O` displayed an EC50 in the data set with Hepatitis C virus of 28 µM. In data set [1], this molecule showed a CC50 of 177 µM. In data set [2], the “Ratio CC50/EC50” value is 6.3.
Regarding `COc1ccc(C(=O)OC[C@H]2O[C@@H](n3cnc4c(Cl)ncnc43)C[C@@H]2O)cc1`, in the data set with Hepatitis C virus, the EC50 stood at 8.4 µM. This molecule yielded a CC50 in data set [1] of 76.4 µM. Besides, in data set [2], the “Ratio CC50/EC50” value is 9.1.
The molecule `Cc1cc(C)c(C(=O)OC[C@H]2O[C@@H](n3cnc4c(Cl)ncnc43)C[C@@H]2O)c(C)c1` yielded a half-maximal effective concentration (EC50) with Hepatitis C virus of over 50 µM. This molecule also showed a cytotoxic concentration (CC50) in data set [1] of 91 µM. In addition, the “Ratio CC50/EC50” value in data set [2] was under 1.8.
In the case of `O=C(OC[C@H]1C[C@@H](n2cnc3c(Cl)ncnc32)[C@@H]1CO)c1ccccc1`, in the data set with Hepatitis C virus, the EC50 came out at 6.4 µM. Moreover, in data set [1], the midpoint of cytotoxicity, the CC50, lay at 20 µM. Further, the “Ratio CC50/EC50” value in data set [2] was 3.1.
In the data set with Hepatitis C virus, `O=C(OC[C@H]1O[C@@H](n2cnc3c(Cl)ncnc32)[C@H](O)[C@@H]1O)c1ccccc1` yielded an EC50 of 41 µM. The molecule also yielded a half-maximal cytotoxic concentration (CC50) in data set [1] of 97.3 µM. The “Ratio CC50/EC50” value in data set [2] is 2.4.
`O=C(OC[C@H]1O[C@@H](n2cnc3c(Cl)ncnc32)C[C@@H]1O)c1ccccc1` came in with an EC50 in the data set on Hepatitis C virus of 6.1 µM. This molecule displayed a CC50 in data set [1] of 111 µM. For the same molecule, the “Ratio CC50/EC50” value in data set [2] came to 18.2.
In the same order, the values of `OC[C@H]1O[C@@H](n2cnc3c(Cl)ncnc32)C[C@@H]1O` are 47.2 µM, 173 µM and 3.7.
Take `OC[C@@H]1C[C@@H](O)[C@H](n2cnc3c(Cl)ncnc32)O1`: the response in the data set on Hepatitis C virus was half-maximal at 64.1 µM (EC50). The CC50 in data set [1] was over 200 µM. Besides, the “Ratio CC50/EC50” value in data set [2] was over 3.1.
In the same order, the values of `OCC(CO)CCn1cnc2c(Cl)ncnc21` are 80.8 µM, over 200 µM and over 2.5.
Consider `Nc1ncnc2c1ncn2[C@H]1C[C@H](O)[C@@H](COC(=O)c2ccccc2)O1`, for which the midpoint of the response with Hepatitis C virus, the EC50, lay at 105 µM. Further, the CC50 in data set [1] is over 200 µM. Further, in data set [2], the “Ratio CC50/EC50” value was over 1.9.
In the case of `O=C(OC[C@H]1O[C@@H](n2cnc3c(O)ncnc32)C[C@@H]1O)c1ccccc1`, the EC50 in the data set with Hepatitis C virus is over 100 µM.
On to `OC[C@H]1C[C@@H](n2cnc3c(Cl)ncnc32)[C@@H]1CO`, for which the EC50 with Hepatitis C virus is 46.1 µM. Further, in data set [1], the CC50 is over 200 µM. The “Ratio CC50/EC50” value in data set [2] stood at 4.3.
The molecule `O=C(OCC(CO)CCn1cnc2c(Cl)ncnc21)c1ccccc1` (configuration not stated) yielded a concentration giving a half-maximal response (EC50) with Hepatitis C virus of 13.3 µM. This molecule came in with a CC50 in data set [1] of 108 µM. The “Ratio CC50/EC50” value in data set [2] turned out to be 8.1.
Regarding `CCCC(=O)OC[C@H]1O[C@@H](n2cnc3c(Cl)ncnc32)C[C@@H]1O`, the EC50 with Hepatitis C virus was 30.3 µM. In addition, the CC50 in data set [1] is over 200 µM. The “Ratio CC50/EC50” value in data set [2] is reported as over 6.6.
In the same order, the values of `C=CCOC[C@H]1O[C@@H](n2cnc3c(Cl)ncnc32)C[C@@H]1O` are 24.5 µM, 140 µM and 5.7.
The molecule `OC[C@H]1O[C@@H](n2cnc3c(Cl)ncnc32)[C@H](O)[C@@H]1O` yielded an EC50 with Hepatitis C virus of 31 µM. Further, in data set [1], the CC50 was over 200 µM. Further, in data set [2], the “Ratio CC50/EC50” value is recorded as over 6.5.
In the data set on Hepatitis C virus, `O=S(=O)(OC[C@H]1O[C@@H](n2cnc3c(Cl)ncnc32)C[C@@H]1O)c1ccccc1` had an EC50 of 28.8 µM. The molecule further came in with a CC50 in data set [1] of 146 µM. In data set [2], the “Ratio CC50/EC50” value is 5.1.
In turn, `NC(=O)c1ncn([C@@H]2O[C@H](CO)[C@@H](O)[C@H]2O)n1` [RIBAVIRIN] displayed an EC50 with Hepatitis C virus of 54.8 µM. Besides, the CC50 in data set [1] is over 200 µM. In addition, the “Ratio CC50/EC50” value in data set [2] was over 3.7.
